In ChEMBL document CHEMBL3351496, “Inhibition of the ANT(2")-Ia resistance enzyme and rescue of aminoglycoside antibiotic activity by synthetic α-hydroxytropolones” (Bioorg Med Chem Lett, 2014):
Activity calls are given as the source filed them. No cut-off for these calls is given here.

Columns and labels:
[1] = Inhibition of Escherichia coli BL21 (lambda DE3) 2''-O-adenylyltransferase 1a by EnzChek pyrophosphate assay
How it was run: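 ANT(2″)-Ia overexpressed in E. coli BL21 (λDE3) and purified. Adenylation of kanamycin B followed by detecting the pyrophosphate by-product in 96-well format. ATP at 25 μM. Duplicate serial dilutions of inhibitor; IC50 taken from the dose curves.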

Escherichia coli [2] = test: Antibacterial activity against Escherichia coli BW25113 expressing 2''-O-adenylyltransferase 1a with aadB gene into pGDP4 vector by checkerboard analysis in presence of gentamycin; assay type: functional
How it was run: (§1)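 Hyper-permeable E. coli BW25113 made gentamicin-resistant by cloning aadB (ANT(2″)-Ia) into pGDP4. Cells were exposed to serial dilutions of gentamicin crossed with serial dilutions of α-hydroxytropolone in checkerboard format. Growth was scored to give the gentamicin MIC at each inhibitor level and the FICI. Cell survival, as fraction of cells remaining, was scored at the inhibitor-alone concentrations.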

[3] = Binding affinity to Escherichia coli BL21 (lambda DE3) 2''-O-adenylyltransferase 1a by ATP-competitive inhibition assay
How it was run: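 Purified ANT(2″)-Ia expressed in E. coli BL21 (λDE3). Pyrophosphate from kanamycin B adenylation detected by coupled pyrophosphate assay. Ki derived from dose curves with carefully maintained ATP and kanamycin B concentrations. Run only on compounds with IC50 < 200 μM.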

Escherichia coli [4] = test: Antibacterial activity against Escherichia coli BW25113 expressing 2''-O-adenylyltransferase 1a with aadB gene into pGDP4 vector assessed as cell remain at 50 uM; assay type: functional; how it was run: as §1
Escherichia coli [5] = test: Antibacterial activity against Escherichia coli BW25113 expressing 2''-O-adenylyltransferase 1a with aadB gene into pGDP4 vector assessed as gentamycin MIC at 12 uM by checkerboard analysis; assay type: functional; how it was run: as §1
Escherichia coli [6] = test: Antibacterial activity against Escherichia coli BW25113 expressing 2''-O-adenylyltransferase with aadB gene into pGDP4 vector; assay type: functional, organism-based
How it was run: (§2)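 Gentamicin alone was serially diluted to find its MIC (μg/mL). This was done against E. coli BW25113 carrying aadB in pGDP4 and against wild-type BW25113 without the plasmid.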

Escherichia coli [7] = test: Antibacterial activity against wild type Escherichia coli BW25113; assay type: functional, organism-based; how it was run: as §2
Escherichia coli [8] = test: Inhibition of Escherichia coli W677/JR76.2 2''-O-adenylyltransferase 1a using [14C]ATP at 5.5 uM by liquid scintillation counting analysis
Escherichia coli [9] = test: Inhibition of Escherichia coli W677/JR76.2 2''-O-adenylyltransferase 1a using [14C]ATP at 55 uM by liquid scintillation counting analysis
Escherichia coli [10] = test: Inhibition of Escherichia coli W677/JR76.2 2''-O-adenylyltransferase 1a using [14C]ATP at 550 uM by liquid scintillation counting analysis
Escherichia coli [11] = test: Antibacterial activity against Escherichia coli BW25113 expressing 2''-O-adenylyltransferase 1a with aadB gene into pGDP4 vector assessed as cell death at 50 uM; assay type: functional, organism-based; how it was run: as §1
Escherichia coli [12] = test: Inhibition of Escherichia coli W677/JR76.2 2''-O-adenylyltransferase 1a using [14C]ATP at 73 uM by liquid scintillation counting analysis
Escherichia coli [13] = test: Inhibition of Escherichia coli W677/JR76.2 2''-O-adenylyltransferase 1a using [14C]ATP at 7.3 uM by liquid scintillation counting analysis
Escherichia coli [14] = test: Antibacterial activity against Escherichia coli BW25113 expressing 2''-O-adenylyltransferase 1d with aadB gene into pGDP4 vector by checkerboard analysis in presence of gentamycin; assay type: functional
Escherichia coli [15] = test: Inhibition of Escherichia coli W677/JR76.2 2''-O-adenylyltransferase 1a using [14C]ATP at 730 uM by liquid scintillation counting analysis

With `Cc1cc(O)c(=O)c(O)cc1-c1ccc(Cl)cc1` the IC50 [1] was 9.9 µM, the “fractional inhibitory concentration index (FICI)” value (Escherichia coli [2]) was 2 and the Ki [3] was 6.9 µM.

For `Cc1cc(O)c(=O)c(O)cc1-c1ccc([N+](=O)[O-])cc1`, the IC50 [1] was 20 µM, the “fractional inhibitory concentration index (FICI)” value (Escherichia coli [2]) was 0.5 and the Ki [3] was 21.4 µM.

In the case of `CC(=O)c1cc(O)c(=O)c(O)cc1C`, the IC50 [1] is reported as 50 µM, the “fractional inhibitory concentration index (FICI)” value (Escherichia coli [2]) is reported as 0.187 and the Ki [3] is reported as 29 µM. For the same compound, the Activity (Escherichia coli [4]) was 80% and the MIC (Escherichia coli [5]) was 32 µg/mL.

With `Cc1cc(O)c(=O)c(O)cc1-c1ccccc1` the IC50 [1] was 117 µM, the “fractional inhibitory concentration index (FICI)” value (Escherichia coli [2]) was 2 and the Ki [3] was 25 µM.

For `Cc1cc(O)c(=O)c(O)cc1C(=O)C(C)C`, the IC50 [1] was 73 µM, the “fractional inhibitory concentration index (FICI)” value (Escherichia coli [2]) was 0.375 and the Ki [3] was 19 µM.

In the case of `CCOC(=O)c1cc(O)c(=O)c(O)cc1C`, the IC50 [1] is reported as > 200 µM.

For `COc1cc(C)c(-c2ccc([N+](=O)[O-])cc2)cc(O)c1=O`, the IC50 [1] was > 200 µM.

With `Cc1cc(O)c(=O)c(O)cc1-c1ccc2ccccc2c1` the IC50 [1] was > 200 µM.

In the case of `Cc1cc(O)c(=O)c(O)cc1-c1ccc(Br)cc1`, the IC50 [1] is reported as 8 µM, the “fractional inhibitory concentration index (FICI)” value (Escherichia coli [2]) is reported as 1 and the Ki [3] is reported as 5.7 µM.

With GENTAMICIN the MIC (Escherichia coli [6]) was 64 µg/mL and the MIC (Escherichia coli [7]) was 0.25 µg/mL.

For `Cc1cc(O)c(=O)c(O)cc1-c1cccc2ccccc12`, the IC50 [1] was > 200 µM.

For `COc1cc(C)c(C(C)=O)cc(O)c1=O`, the IC50 [1] was > 200 µM.

In the case of `Cc1cc(O)c(=O)c(O)cc1C(=O)C1CCCCC1`, the IC50 [1] is reported as > 200 µM.

With `Cc1cc(O)c(=O)c(O)cc1-c1ccc(-c2ccccc2)cc1` the IC50 [1] was > 200 µM.

For `O=c1c(O)ccccc1O`, the inhibition (Escherichia coli [8]) was 8%, the inhibition (Escherichia coli [9]) was 78% and the inhibition (Escherichia coli [10]) was 100%.

For `CC(C)c1ccc(O)c(=O)c(O)c1` [BETA-THUJAPLICINOL], the Activity (Escherichia coli [11]) was “Active”, the inhibition (Escherichia coli [12]) was 76% and the IC50 [1] was 6.6 µM. For the same compound, the inhibition (Escherichia coli [13]) was 31%, the “fractional inhibitory concentration index (FICI)” value (Escherichia coli [2]) was 0.375 and the “fractional inhibitory concentration index (FICI)” value (Escherichia coli [14]) was 3. It also gave a Ki [3] of 6.4 µM, an inhibition (Escherichia coli [15]) of 100% and an MIC (Escherichia coli [5]) of 8 µg/mL.

For `COCc1cc(O)c(=O)c(O)c(C(=O)OC)c1C(=O)OC`, the IC50 [1] was > 200 µM.

With `Cc1cc(O)c(=O)c(O)cc1C(=O)CC1CCCCC1` the IC50 [1] was > 200 µM.

In the case of `COC(=O)c1c(CCl)cc(O)c(=O)c(O)c1C(=O)OC`, the IC50 [1] is reported as > 200 µM.

In the case of `Cc1cc(O)c(=O)c(O)cc1-c1ccc(C(F)(F)F)cc1`, the IC50 [1] is reported as > 200 µM.

With `COC(=O)c1c(C)cc(O)c(=O)c(O)c1C(=O)OC` the IC50 [1] was > 200 µM.

In the case of `Cc1cc(O)c(=O)c(O)cc1C(=O)c1ccccc1`, the IC50 [1] is reported as > 200 µM.
